For 38 compounds, B-score results are on record in PubChem BioAssay AID2237 (Johns Hopkins Ion Channel Center, 2010).

The campaign covered roughly 310,000 compounds. About 1,500 (0.48%) were called active.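 How the source made its calls: active means B-score above 5 SD of library B-scores, and initial fluorescence ratio not above library mean plus 5 SD; inactive means the rest.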 The entries come from a sample that favours actives as a whole.

Chain of Short transient receptor potential channel 4 (Mus musculus) (Q9QUQ5 whole entry, looked up): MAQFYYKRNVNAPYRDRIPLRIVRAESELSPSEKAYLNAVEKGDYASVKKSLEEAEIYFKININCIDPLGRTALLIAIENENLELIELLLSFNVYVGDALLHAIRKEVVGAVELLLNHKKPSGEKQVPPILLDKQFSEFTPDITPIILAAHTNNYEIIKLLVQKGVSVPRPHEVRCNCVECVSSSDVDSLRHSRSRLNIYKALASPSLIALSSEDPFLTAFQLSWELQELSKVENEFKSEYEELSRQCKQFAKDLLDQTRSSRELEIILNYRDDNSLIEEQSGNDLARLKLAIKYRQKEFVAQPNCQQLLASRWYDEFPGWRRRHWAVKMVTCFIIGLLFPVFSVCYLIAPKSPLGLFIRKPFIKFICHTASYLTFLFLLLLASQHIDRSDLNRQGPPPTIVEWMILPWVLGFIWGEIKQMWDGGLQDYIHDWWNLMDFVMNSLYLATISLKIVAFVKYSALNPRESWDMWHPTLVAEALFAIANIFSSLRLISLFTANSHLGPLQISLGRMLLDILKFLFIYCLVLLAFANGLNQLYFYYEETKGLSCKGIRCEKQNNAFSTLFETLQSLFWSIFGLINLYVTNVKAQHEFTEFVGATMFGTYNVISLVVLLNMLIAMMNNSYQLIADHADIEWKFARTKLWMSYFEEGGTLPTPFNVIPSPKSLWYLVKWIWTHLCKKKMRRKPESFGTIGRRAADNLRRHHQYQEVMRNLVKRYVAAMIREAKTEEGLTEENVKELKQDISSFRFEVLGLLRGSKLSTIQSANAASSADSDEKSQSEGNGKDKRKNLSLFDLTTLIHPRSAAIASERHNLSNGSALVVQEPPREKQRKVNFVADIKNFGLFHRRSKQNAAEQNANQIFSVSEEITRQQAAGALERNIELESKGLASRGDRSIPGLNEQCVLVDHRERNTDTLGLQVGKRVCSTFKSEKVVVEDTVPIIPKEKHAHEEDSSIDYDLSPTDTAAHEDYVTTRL

For this assay, the target named is Short transient receptor potential channel 4 (Mus musculus) (UniProt Q9QUQ5). As to the kind of experiment: TRPC4 cation channel opening, calcium rise – Fluo4 calcium, HEK293 TRPC4beta/mu-opioid cells, primary screen (AID 2237).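 On B-score: positive B-score marks a calcium rise read as TRPC4 activation.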 The conditions noted are these: Fluo4 calcium fluorescence, at 10 µM; hits give high values. An outline of the steps: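 Test system: HEK293 cells stably co-expressing mouse TRPC4beta and mu-opioid receptor | Schedule: Fluo4 dye loading 45 min at room temperature, 110 s recording | Measured by: Kinetic Fluo4 calcium fluorescence, 5 s baseline at 1 Hz | Evaluation: B score of integrated ratio | Controls: Buffer (low) and maximal DAMGO (high)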
Consider `Cc1cc(-c2ccc(C)c(S(=O)(=O)NC(C)Cc3ccco3)c2)on1` (stereo not drawn), for which the B-score result is “inactive”.

As for `CC(C)N1CCC(NC(=O)Nc2ccccc2)CC1`, the B-score entry is “inactive”. As for `Cc1ccc(C(=O)NC23CC4CC(CC(C4)C2)C3)c(Cl)c1`, the B-score result was “inactive”. For `CCOc1ccc(NS(=O)(=O)c2ccc(C(=O)NC3CCN(Cc4ccccc4)CC3)cc2)cc1`, the B-score is 49 (active). Then `O=c1[nH]c2ccccc2s1`, with “inactive”; and `O=C(OCCN=C1NS(=O)(=O)c2ccccc21)c1cccc([N+](=O)[O-])c1`, with “inactive”. For `Cc1cc(C(=O)Nc2ccccc2N2CCOCC2)c2ccccc2n1`, the B-score result was “inactive”. Turning to `O=C(C1=C[C@H](C2CC2)C[C@H](OCc2ccc(CO)cc2)O1)N1CCN(Cc2ccccc2)CC1`, the B-score result was “inactive”. Turning to `O=S1(=O)CC/C(=N\Nc2ccc(F)cc2)c2ccsc21`, the B-score entry was “inactive”. In the case of `COc1cccc(CC2(CO)CCCN(Cc3nc(-c4cccs4)oc3C)C2)c1` (stereo not drawn), the B-score result was “inactive”.

Take `CCc1ccccc1NC(=O)c1cc(-c2ccc3c(c2)OCO3)on1`: the B-score entry was “inactive”. With `COc1cc(C(=O)N(C)Cc2cccc(OC)c2OC)ccc1OCC(=O)Nc1cccc(C(F)(F)F)c1`, the B-score result is “inactive”. In the case of `CCN(CC)c1ccc(NC(=O)C2CCC(CNc3c(N4CCCC4)c(=O)c3=O)CC2)c(C)c1` (stereo not drawn), the B-score entry is “inactive”.

`CCN1C(=O)C(C(=O)NC(C)c2ccccc2)C2CC1(C)Oc1ccccc12` (stereo not drawn): the B-score result is “inactive”.

Turning to `COc1ccc(C[C@H]2CN3C(=NC[C@H]3C)N2CCNC(=O)CCC2CCCCC2)cc1`, the B-score is 78 (active). Take `CCOc1ccc(OCc2ccc(C(=O)N(C)c3ccccc3)o2)cc1`: the B-score result was “inactive”. In the case of `COc1cccc(/C=N/NC(=O)C(=O)N2CCCC2)c1`, the B-score entry is “inactive”.

Consider `CCCc1ccc(OCC(=O)NNC(=S)NC(=O)c2ccco2)cc1`, for which the B-score was 66 (active). As to `O=C(CCc1ccccc1)NNC(=O)COc1ccc(Cl)cc1`, the B-score result is “inactive”. Then `CCCn1c(C2CCCN2c2nc(-c3ccc(C)cc3)cs2)nc2cc(Cl)c(N3CCCCC3)cc21` (stereo not drawn), with “inactive”.

Consider `Cc1ccc(CCN2CC(C(=O)NCCc3ccccc3)CC2=O)cc1` (stereo not drawn), for which the B-score result was “inactive”. Then `CO/N=C/c1cn(-c2ccc(Cl)cc2)nn1`, with “inactive”; and `CSc1ccc(S(=O)(=O)N2CCC(C(=O)NCCc3ccccc3)CC2)cc1`, with “inactive”; and `CCN1C(=O)[C@H]2[C@@H](c3ccc(-c4ccc(OC)cc4)cc3)N[C@@](Cc3ccccc3)(C(=O)OC)[C@H]2C1=O`, with “inactive”. Take `OCCC#Cc1ccc(CN2CCN(Cc3ccsc3)C(CCO)C2)cc1` (stereo not drawn): the B-score entry is “inactive”. Regarding `COc1ccc(OCC(O)CNC(=O)Nc2ccc(Cl)cc2)cc1` (stereo not drawn), the B-score result was “inactive”. For the compound `CCCCSc1[nH]c(=O)c(C(=O)OCC)cc1C#N`, the B-score was 56 (active). In the case of `Cc1ccc(OCC(=O)NC(C)c2ccccc2)cc1C` (stereo not drawn), the B-score result was “inactive”. `COc1ccc(-n2nc(C(=O)NCC(=O)N3CCC(C(N)=O)CC3)c3ccccc3c2=O)cc1OC`: the B-score entry was “inactive”.

Turning to `CN1CCN(C(=O)CCc2ncc(C(F)(F)F)cc2Cl)CC1`, the B-score entry was “inactive”. Then `C[C@]1(C(=O)NCCc2c[nH]c3ccccc23)C=C[C@@H](Cc2ccccc2)N1C(=O)c1ccccc1`, with “inactive”; and `COc1ccc(C(CNCC(=O)Nc2ccccc2F)N(C)C)cc1` (stereo not drawn), with 108 (active). As for `O=S(=O)(NCCc1csc(-c2ccccc2)n1)c1cccnc1`, the B-score was 102 (active). Consider `Cc1ccc(C(=O)NNC(=O)C(C)Oc2ccc3ccccc3c2)o1` (stereo not drawn), for which the B-score result was “inactive”. Regarding `CCc1ccc(-c2nn(-c3ccccc3)cc2CSC(=N)N)cc1`, the B-score is 260 (active).

In the case of `O=S(=O)(NCCc1ccncc1)c1ccccc1`, the B-score result is “inactive”. For the compound `CC(C)N(Cc1nnc(-c2ccc(Cl)cc2)o1)C(=O)C1=COCCO1`, the B-score result was “inactive”.

As for `COc1ccc(Cl)cc1NC(=O)[C@@H]1CCCN1C(=O)c1cccs1`, the B-score result was “inactive”.
